Compound activity as filed in PubChem BioAssay.
Sampled rows, rich in hits. Any-hit rate of the full collection: about 2.7%.
TPT1 inh: C. albicans TPT1 enzyme inhibition; hit rate 0.81% among 300,000; recombinant caTPT1, FP RNA substrate dephosphorylation; inhibition, % at 5 µM; AID 1962;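 active = inhibition above the mean of all tested compounds plus 3 SD, set per screening campaign, cut at about 24% in these data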;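 also: plate controls were DMSO alone for no effect and ferristatin control at 100 nM for full effect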
Rpn11 inh: Rpn11 (human) deubiquitinase inhibition. inhibition, % at 20 µM. O00487. hit rate 0.59% among 360,000. human 26S proteasome, Ub4-pepOG fluorescence polarization; 20S core pre-blocked with epoxomicin;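 active = inhibition at 20 µM, scaled to each plate's controls, above about 33%, limit read from the data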
HNF4A DNA FP: change in binding of human HNF4 alpha to DNA; HNF4a-FITC DNA binding, fluorescence polarization, 1 h; AID 1224865; activity change, % at 10 µM; hit rate 0.3% among 360,000; in the data active = activity change above about 30%, passing the limit was not always enough
PP1 counter: counter-screen for PP5 inhibitors: inhibitors of human PP1-alpha. P62136. hit rate 0.9% among 320,000. inhibition, % at 6.7 µM. purified PP1alpha, OMFP fluorescence;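 active = inhibition above the mean inhibition of all tested compounds plus 3 SD, computed separately for each screening campaign, cut at about 15% in these data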
CSN inh: inhibitors of human CSN-mediated cullin deneddylation. hit rate 0.38% among 360,000. inhibition, % at 12.5 µM. Q92905. Purified CSN, SCF-Nedd8-OG deneddylation, fluorescence polarization. AID 651999;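 active = pattern-corrected inhibition above about 35%, with an unprinted fluorescence ratio check between 0.5 and 1.5, limit read from the data, passing the limit was not always enough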;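 also: 0% = enzyme with substrate and 100% = substrate without enzyme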
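Assay system: Purified human Csn5 enzyme expressed in HEK293T cells | Amount: Enzyme 0.24 nM | Measured by: Fluorescence polarization readout | Medium: Tris/NaCl/DTT buffer, pH 7.5 | Compound dosing: One concentration, 12.5 µM, 0.25% DMSO | Times: 90 min incubation of compound, enzyme and substrate at room temperature | Control set: no-enzyme wells high, enzyme-with-substrate wells low | Read-out: % inhibition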
NadD inh: NadD (S. aureus) enzyme inhibition. purified NadD enzyme, colorimetric absorbance read-out. inhibition, % at 20 µM. hit rate 0.78% among 360,000. AID 602399; in the data active = inhibition above about 26%
CSN deneddyl val: validation of inhibitors of human CSN-mediated cullin deneddylation; shares compounds with CSN inh; Csn5 deneddylation of SCF-Nedd8OG, fluorescence polarization, 90 min; inhibition, % at 16.6 µM; hit rate 62% among 540; AID 720654; in the data active = inhibition above about 50%;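 also: 0% = DMSO with enzyme and 100% = no enzyme wells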
MMP-2 counter: counter-screen for CSN deneddylation inhibitors: human MMP-2 inhibition; shares compounds with CSN inh; recombinant MMP-2, FRET substrate fluorescence, 60 min; inhibition, % at 16.6 µM; hit rate 33% among 540; AID 720655;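 active = corrected plate-normalized z-score of 5 or more, or -5 or less, or inhibition of 15% or more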;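 also: plate controls were DMSO wells with enzyme for no effect and buffer wells lacking MMP-2 for full effect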
Thrombin counter: thrombin (bovine) inhibition, counter-screen for CSN hits. shares compounds with CSN inh. bovine thrombin cleavage of Ub4-pepOG, fluorescence polarization. inhibition, % at 16.6 µM. hit rate 49% among 540;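 active = inhibition at or above a set limit, with a fluorescence interference ratio between 0.5 and a set maximum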
Target sequence (P00735 whole entry, looked up): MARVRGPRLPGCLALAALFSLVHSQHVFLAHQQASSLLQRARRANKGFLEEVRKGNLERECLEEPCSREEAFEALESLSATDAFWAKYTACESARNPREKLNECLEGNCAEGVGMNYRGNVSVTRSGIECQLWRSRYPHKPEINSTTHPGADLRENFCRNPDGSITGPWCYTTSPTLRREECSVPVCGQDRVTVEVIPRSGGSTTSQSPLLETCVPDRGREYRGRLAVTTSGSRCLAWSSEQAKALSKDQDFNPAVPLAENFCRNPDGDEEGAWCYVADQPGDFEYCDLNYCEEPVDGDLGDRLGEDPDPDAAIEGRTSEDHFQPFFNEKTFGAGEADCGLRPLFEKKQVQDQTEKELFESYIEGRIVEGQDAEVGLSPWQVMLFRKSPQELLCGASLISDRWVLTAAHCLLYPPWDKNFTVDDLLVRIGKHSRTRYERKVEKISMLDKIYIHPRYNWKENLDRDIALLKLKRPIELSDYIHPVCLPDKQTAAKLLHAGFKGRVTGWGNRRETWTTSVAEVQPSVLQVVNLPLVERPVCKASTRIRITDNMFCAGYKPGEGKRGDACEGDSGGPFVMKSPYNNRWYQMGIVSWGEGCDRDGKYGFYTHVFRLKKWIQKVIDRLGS
HNF4A confirm: change in binding of human HNF4 alpha to DNA, retest; shares compounds with HNF4A DNA FP; HNF4A-FITC DNA binding, fluorescence polarization, 1 h; activity change, % at 12.5 µM; hit rate 99% among 210; call rule not given here
Starred values were filed as active, the others as inactive; · = not tested or not shown.

SMILES	TPT1 inh	Rpn11 inh	HNF4A DNA FP	PP1 counter	CSN inh	NadD inh	HNF4A confirm	others
COCCNC(=O)c1cc(-c2ccccc2)sc1N	·	·	54.7*	·	28.7	·	85.2*
CC(C)Cn1c(NCCO)nc2ccccc21	-1.9	-3.3	-5.6	-3.8	-3.0	-2.3	·
CCS(=O)(=O)N1N=C(c2ccccc2)CC1c1ccc2nccnc2c1 (centres undefined)	-0.1	-1.1	53.4*	-2.7	19.3	-2.0	75.3*
CN(C)c1ccc(C=NN2C(=O)CSC2=S)c(Cl)c1	·	·	86.9*	·	60.0*	25.5	88.4*
O=C(Cc1ccc(F)cc1)NC1CCS(=O)(=O)C1 (centres undefined)	-3.3	0.0	-1.5	-3.2	-3.8	-2.4	·
COc1cc(/C=C2/C(=O)N(C)C(=S)N2C)ccc1OCc1cccc(F)c1	9.3	·	36.2*	-3.5	10.5	-6.3	49.8*
COc1ccc2c(c1)[C@H]1[C@H](CO2)[C@H](c2ccccc2)[C@]2(C)C(=O)N(Cc3ccc(C)cc3)CC(=O)N12	·	3.7	0.7	·	-2.1	4.0	·
CN1C(=O)/C(=C/C=C2\SCCN2C)N(C)C1=S	·	·	119.2*	·	74.0	5.6	143.0*
CC1(C)Cc2c(sc3[nH]c(=S)n(Cc4ccco4)c(=O)c23)CO1	5.3	-0.5	-0.4	-2.5	6.4	6.9	·
CC1CCCN(C(=O)CNS(=O)(=O)c2cccs2)C1 (centres undefined)	2.9	6.4	1.2	-4.7	0.9	2.4	·
CCSc1ncc(Cl)c(C(=O)Nc2sc3c(c2C(=O)NCc2cccnc2)CCCC3)n1	-1.5	·	51.4*	-5.4	6.1	6.1	48.8*
Cc1ccc(S(=O)(=O)/N=C2/NC(=O)/C(=C/c3cc([N+](=O)[O-])ccc3O)S2)cc1	64.4*	·	24.6	8.8	54.9*	-2.0	·	CSN deneddyl val=53.5*;MMP-2 counter=-43.9*;Thrombin counter=30.8*
COc1ccc(/C=c2/sc3nc(-c4ccccc4)c(-c4ccccc4)n3c2=O)cc1	1.2	7.1	-6.3	-4.7	-7.8	14.6	·
Cc1nc(NC(=O)CN2CC(C)OC(C)C2)sc1C(=O)N(C)C (centres undefined)	1.0	-2.6	-1.0	-2.2	-0.6	-9.2	·
CN(C)c1ccc(C=C2C=C(c3ccccc3)OC2=O)cc1	·	11.9	55.3*	·	18.6	4.9	48.8*
O=C(c1ccc(NS(=O)(=O)c2ccc3[nH]c(=O)[nH]c3c2)cc1)N1CCCC(C(F)(F)F)C1 (centres undefined)	-3.8	-4.6	-0.6	-1.0	-2.7	-3.6	·
COc1cc(/C=N/c2oc(C)c(C)c2C#N)cc(Br)c1O	3.2	·	59.5*	-8.9	16.2	2.8	78.2*
O=C(Cn1cc(/C=N/NC(=O)c2cccc3ccccc23)c2ccccc21)Nc1ccc(F)cc1	-3.1	·	45.9*	6.3	15.7	29.5	90.1*
Cc1ccc(/C=C2/Sc3ccc(C(=O)NCc4ccccn4)cc3NC2=O)cc1	20.7	·	72.0*	3.0	61.1*	3.6	57.6*
O=C(COc1cccc(Cl)c1)N/N=C\c1cc2ccccc2nc1Cl	2.1	6.1	1.2	0.4	-1.2	6.2	·
CN(C)c1ccc(/C=N/NC(=O)c2cc(-c3ccc4c(c3)OCO4)n[nH]2)cc1	-2.5	·	47.4*	2.8	41.7*	9.3	59.4*
C#CCOCCOCCOCCNc1nc(N2CCN(C(=O)[C@H](CCCCN)n3cc(CN)nn3)CC2)nc(N2CCN(C(=O)[C@H](CCCCN)n3cc([C@@H](N)[C@H](C)CC)nn3)CC2)n1	·	31.6	96.0*	·	98.7*	-1.9	98.9*
CC1=CN2C(=N)/C(=C/c3ccco3)C(=O)N=C2S1	0.8	-3.4	0.7	0.1	-2.4	-0.5	·
Nc1cc2c(cc1Cl)-c1ccc([N+](=O)[O-])cc1C2=NO	·	30.0	50.7*	·	18.9	15.6	51.8*
CCCn1c(C(C)NC(=O)c2ccccc2)nc2ccccc21 (centres undefined)	·	3.4	-2.5	·	0.0	-5.3	·
SMILES	TPT1 inh	Rpn11 inh	HNF4A DNA FP	PP1 counter	CSN inh	NadD inh	HNF4A confirm	others
CC1Cc2ccccc2C(CCc2ccccc2)=N1 (centres undefined)	0.8	-13.3	0.0	-0.9	-0.1	-1.5	·
COc1cccc(-c2cccc(-c3nc(C(=O)NCc4ccc5c(c4)OCO5)cc4c3[C@H](CCO)N(S(=O)C(C)(C)C)C4)c2)c1 (some centres undefined)	·	6.8	12.0	·	6.2	26.7	·
CCCCCCCCCCCCCCCC(O)C(N)CO (centres undefined)	-2.1	28.4	47.0*	4.5	53.2*	16.1	·	CSN deneddyl val=-17.8;MMP-2 counter=1.4;Thrombin counter=0.2
CCN(Cc1cccs1)C(=O)CN1C(=O)NC(c2ccccc2)(c2ccccc2)C1=O	·	-0.9	-3.8	0.9	-0.3	3.5	·
COc1ccc(-c2noc(N3CCC(C(=O)NC(C)c4ccccc4)CC3)n2)cc1 (centres undefined)	0.1	2.3	-3.0	-3.9	-5.2	-10.9	·
COc1ccc(/C=N/NC(=O)c2ccccc2OC)cc1COc1ccccc1[N+](=O)[O-]	-3.0	9.1	83.0*	3.0	101.5*	-5.3	59.6*
CCCCn1c(NS(=O)(=O)c2ccc(C)cc2)c(S(=O)(=O)c2ccccc2)c2nc3ccccc3nc21	1.7	22.4	-4.0	-0.3	69.3*	24.8	·	CSN deneddyl val=101.0*;MMP-2 counter=5.0;Thrombin counter=-33.6
COc1cc(/C=N/N2C(=O)CSC2=S)cc(Br)c1O	·	·	75.8*	·	117.8*	8.2	·	CSN deneddyl val=-52.1;MMP-2 counter=24.1*;Thrombin counter=88.5*
O=C(N/N=C/c1cc(Br)c(Br)o1)c1ccc2c(c1)OCCO2	14.9	24.2	-8.0	3.5	40.1*	4.1	·	CSN deneddyl val=65.9*;MMP-2 counter=12.6;Thrombin counter=0.0
O=C(NCc1ccccc1)c1onc(CSc2ccc(Cl)cc2)c1C(=O)NCC1CC1	0.7	-7.1	-1.2	0.8	-2.6	-8.9	·
COc1ccc(C(c2nnnn2C2CCCCC2)N2CCN(C/C=C/c3ccccc3)CC2)cc1 (centres undefined)	·	6.8	1.9	·	-1.9	-5.4	·
O=C(N/N=C\C=C\c1ccc(Br)cc1)c1ccc2c(c1)OCO2	-0.3	116.3*	49.7*	4.5	49.3*	20.0	61.9*
CCN(C(=O)COC(=O)/C(C#N)=C/c1ccc(N(C)C)cc1)C1CCS(=O)(=O)C1 (centres undefined)	·	19.9	46.3*	·	9.8	-1.2	71.3*
CCOC(=O)c1cc(-c2ccccc2)sc1NC(=O)CC	-1.7	-2.2	-0.7	1.6	-3.4	-1.0	·
